Assays:
Format in all cases: functional
A549 = test: Antiproliferative activity against human A549 cells after 48 hrs by sulforhodamine B assay; conditions: A549, 48 h
Summary of the method: (§1)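 NCI 60-cell-line panel covering nine cancer types (leukemia, non-small cell lung, colon, CNS, melanoma, ovarian, renal, prostate, breast). Compounds were first tested at a single dose, then in a five-dose screen (series starting 0.01, 0.1 …) if they met NCI threshold criteria. Reported per line: GI50 (molar concentration inhibiting 50% net growth), TGI (total growth inhibition) and LC50 (50% net cell death).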

Malme-3M = test: Antiproliferative activity against human MALME-3M cells after 48 hrs by sulforhodamine B assay; summary of the method: as §1
SW-620 = test: Antiproliferative activity against human SW620 cells after 48 hrs by sulforhodamine B assay; conditions: SW-620, 48 h
Summary of the method: (§2)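 NCI 60-cell-line panel screen: single dose 10 µM first, then 5-dose testing (0.01, 0.1, … molar series). For each line, GI50 is the molar concentration giving 50% inhibition of net cell growth, TGI gives total inhibition of net growth, and LC50 gives 50% net cell death. Method follows the NCI DTP protocol.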

SNB-75 = test: Antiproliferative activity against human SNB75 cells after 48 hrs by sulforhodamine B assay; conditions: SNB-75, 48 h; summary of the method: as §1
786-0 = test: Antiproliferative activity against human 786-0 cells after 48 hrs by sulforhodamine B assay; conditions: 786-0, 48 h; summary of the method: as §1
MOLT-4 = test: Antiproliferative activity against human MOLT4 cells after 48 hrs by sulforhodamine B assay; conditions: MOLT-4, 48 h; summary of the method: as §1
[1] = Antiproliferative activity against human Hs 578T cells after 48 hrs by sulforhodamine B assay; summary of the method: as §1
NCI-H322M = test: Antiproliferative activity against human NCI-H322M cells after 48 hrs by sulforhodamine B assay; summary of the method: as §1
OVCAR-8 = test: Antiproliferative activity against human OVCAR8 cells after 48 hrs by sulforhodamine B assay; conditions: OVCAR-8, 48 h; summary of the method: as §1
SK-OV-3 = test: Antiproliferative activity against human SKOV3 cells after 48 hrs by sulforhodamine B assay; conditions: SK-OV-3, 48 h; summary of the method: as §1
HCT-15 = test: Antiproliferative activity against human HCT15 cells after 48 hrs by sulforhodamine B assay; conditions: HCT-15, 48 h; summary of the method: as §1
K562 = test: Antiproliferative activity against human K562 cells after 48 hrs by sulforhodamine B assay; conditions: K562, 48 h; summary of the method: as §1
SK-MEL-28 = test: Antiproliferative activity against human SK-MEL-28 cells after 48 hrs by sulforhodamine B assay; conditions: SK-MEL-28, 48 h; summary of the method: as §1
PC-3 = test: Antiproliferative activity against human PC3 cells after 48 hrs by sulforhodamine B assay; conditions: PC-3, 48 h; summary of the method: as §1
OVCAR-3 = test: Antiproliferative activity against human OVCAR3 cells after 48 hrs by sulforhodamine B assay; conditions: OVCAR-3, 48 h; summary of the method: as §1
KM12 = test: Antiproliferative activity against human KM12 cells after 48 hrs by sulforhodamine B assay; conditions: KM12, 48 h; summary of the method: as §1
MDA-MB-231 = test: Antiproliferative activity against human MDA-MB-231 cells after 48 hrs by sulforhodamine B assay; conditions: MDA-MB-231, 48 h; summary of the method: as §1
UACC-62 = test: Antiproliferative activity against human UACC62 cells after 48 hrs by sulforhodamine B assay; conditions: UACC-62, 48 h; summary of the method: as §2
NCI-H23 = test: Antiproliferative activity against human NCI-H23 cells after 48 hrs by sulforhodamine B assay; conditions: NCI-H23, 48 h; summary of the method: as §1
NCI-H226 = test: Antiproliferative activity against human NCI-H226 cells after 48 hrs by sulforhodamine B assay; conditions: NCI-H226, 48 h; summary of the method: as §1
SF-268 = test: Antiproliferative activity against human SF268 cells after 48 hrs by sulforhodamine B assay; conditions: SF-268, 48 h; summary of the method: as §1
U-251 = test: Antiproliferative activity against human U251 cells after 48 hrs by sulforhodamine B assay; conditions: U-251, 48 h; summary of the method: as §2
EKVX = test: Antiproliferative activity against human EKVX cells after 48 hrs by sulforhodamine B assay; summary of the method: as §1
NCI-H522 = test: Antiproliferative activity against human NCI-H522 cells after 48 hrs by sulforhodamine B assay; conditions: NCI-H522, 48 h; summary of the method: as §1
A498 = test: Antiproliferative activity against human A498 cells after 48 hrs by sulforhodamine B assay; conditions: A498, 48 h; summary of the method: as §1
T47D = test: Antiproliferative activity against human T47D cells after 48 hrs by sulforhodamine B assay; summary of the method: as §2
SK-MEL-2 = test: Antiproliferative activity against human SK-MEL-2 cells after 48 hrs by sulforhodamine B assay; conditions: SK-MEL-2, 48 h; summary of the method: as §1
HOP-92 = test: Antiproliferative activity against human HOP92 cells after 48 hrs by sulforhodamine B assay; conditions: HOP-92, 48 h; summary of the method: as §1
COLO 205 = test: Antiproliferative activity against human COLO205 cells after 48 hrs by sulforhodamine B assay; conditions: COLO 205, 48 h; summary of the method: as §1
SF-295 = test: Antiproliferative activity against human SF295 cells after 48 hrs by sulforhodamine B assay; conditions: SF-295, 48 h; summary of the method: as §1
OVCAR-4 = test: Antiproliferative activity against human OVCAR4 cells after 48 hrs by sulforhodamine B assay; conditions: OVCAR-4, 48 h; summary of the method: as §1
[2] = read-out: LC50 (the source's name)

In the case of `Nc1nn(C(=O)Nc2ccc(Cc3ccccc3)cc2)c2ccc(Cl)cc12`, the GI50 (A549) is reported as 2.52 µM, the TGI (A549) is reported as over 100 µM and the CC50 (A549; [2]) is reported as over 100 µM. For the same compound, the GI50 (Malme-3M) was 6.69 µM, the LC50 (concentration causing 50% net cell death) (Malme-3M) was over 100 µM and the TGI (Malme-3M) was 54.8 µM. The GI50 (SW-620) was 0.0565 µM, the TGI (SW-620) was 76.5 µM and the CC50 (SW-620; [2]) was over 100 µM. The GI50 (SNB-75) was 14 µM, the LC50 (concentration causing 50% net cell death) (SNB-75) was 74.5 µM and the TGI (SNB-75) was 32.3 µM. The GI50 (786-0) was 3.92 µM, the TGI (786-0) was 28.2 µM and the CC50 (786-0; [2]) was 94.4 µM. It also gave a GI50 (MOLT-4) of 2.41 µM, a TGI (MOLT-4) of 55.3 µM and a CC50 (MOLT-4; [2]) of over 100 µM. For the same compound, the GI50 [1] was 13.3 µM, the TGI [1] was 41.7 µM and the CC50 [1, 2] was over 100 µM. For the same compound, the GI50 (NCI-H322M) was 18.2 µM, the TGI (NCI-H322M) was over 100 µM and the CC50 (NCI-H322M; [2]) was over 100 µM. The GI50 (OVCAR-8) was 14.9 µM, the TGI (OVCAR-8) was over 100 µM and the CC50 (OVCAR-8; [2]) was over 100 µM. The GI50 (SK-OV-3) was 15.8 µM, the TGI (SK-OV-3) was 50.5 µM and the CC50 (SK-OV-3; [2]) was over 100 µM. For the same compound, the GI50 (HCT-15) was 0.0458 µM, the LC50 (concentration causing 50% net cell death) (HCT-15) was over 100 µM and the TGI (HCT-15) was over 100 µM. It also gave a GI50 (K562) of 0.0357 µM, an LC50 (concentration causing 50% net cell death) (K562) of over 100 µM and a TGI (K562) of 14.7 µM. It also gave a GI50 (SK-MEL-28) of 18.5 µM, a TGI (SK-MEL-28) of over 100 µM and a CC50 (SK-MEL-28; [2]) of over 100 µM. It also gave a GI50 (PC-3) of 2.9 µM, a TGI (PC-3) of 44.3 µM and a CC50 (PC-3; [2]) of over 100 µM. It also gave a GI50 (OVCAR-3) of 6.66 µM, a TGI (OVCAR-3) of 20.8 µM and a CC50 (OVCAR-3; [2]) of 48.2 µM. The GI50 (KM12) was 0.0726 µM, the TGI (KM12) was over 100 µM and the CC50 (KM12; [2]) was over 100 µM. For the same compound, the GI50 (MDA-MB-231) was 5.33 µM, the TGI (MDA-MB-231) was 37.6 µM and the CC50 (MDA-MB-231; [2]) was over 100 µM. The GI50 (UACC-62) was 0.0412 µM, the TGI (UACC-62) was over 100 µM and the CC50 (UACC-62; [2]) was over 100 µM. It also gave a GI50 (NCI-H23) of 5.34 µM, a TGI (NCI-H23) of 68.4 µM and a CC50 (NCI-H23; [2]) of over 100 µM. It also gave a GI50 (NCI-H226) of 15.4 µM, a TGI (NCI-H226) of 66.7 µM and a CC50 (NCI-H226; [2]) of over 100 µM. The GI50 (SF-268) was 13 µM, the TGI (SF-268) was 47.7 µM and the CC50 (SF-268; [2]) was over 100 µM. It also gave a GI50 (U-251) of 12.5 µM, an LC50 (concentration giving 50% net cell death) (U-251) of 58.4 µM and a TGI (U-251) of 27 µM. For the same compound, the GI50 (EKVX) was 3.19 µM, the TGI (EKVX) was 97.6 µM and the CC50 (EKVX; [2]) was over 100 µM. For the same compound, the GI50 (NCI-H522) was 15.6 µM, the LC50 (concentration causing 50% net cell death) (NCI-H522) was over 100 µM and the TGI (NCI-H522) was over 100 µM. For the same compound, the GI50 (A498) was 16.1 µM, the TGI (A498) was 60.7 µM and the CC50 (A498; [2]) was over 100 µM. The GI50 (T47D) was 0.0741 µM, the LC50 (concentration giving 50% net cell death) (T47D) was over 100 µM and the TGI (T47D) was 27.6 µM. The GI50 (SK-MEL-2) was 33.6 µM, the TGI (SK-MEL-2) was over 100 µM and the CC50 (SK-MEL-2; [2]) was over 100 µM. The GI50 (HOP-92) was 10.7 µM, the LC50 (HOP-92) was over 100 µM and the TGI (HOP-92) was 33.7 µM. It also gave a GI50 (COLO 205) of 0.588 µM, an LC50 (concentration causing 50% net cell death) (COLO 205) of over 100 µM and a TGI (COLO 205) of 23.8 µM. The GI50 (SF-295) was 0.0515 µM, the LC50 (SF-295) was over 100 µM and the TGI (SF-295) was 24.2 µM. For the same compound, the GI50 (OVCAR-4) was 5.73 µM, the TGI (OVCAR-4) was 34.3 µM and the CC50 (OVCAR-4; [2]) was over 100 µM.

Reference: ChEMBL document CHEMBL1649392, “Synthesis of substituted 3-amino-N-phenyl-1H-indazole-1-carboxamides endowed with antiproliferative activity” (Eur J Med Chem, 2011)
